In assay [1] the target is T1, Diacylglycerol lipase-alpha (Mus musculus) (UniProt Q6WQJ1).
T1 sequence (whole entry): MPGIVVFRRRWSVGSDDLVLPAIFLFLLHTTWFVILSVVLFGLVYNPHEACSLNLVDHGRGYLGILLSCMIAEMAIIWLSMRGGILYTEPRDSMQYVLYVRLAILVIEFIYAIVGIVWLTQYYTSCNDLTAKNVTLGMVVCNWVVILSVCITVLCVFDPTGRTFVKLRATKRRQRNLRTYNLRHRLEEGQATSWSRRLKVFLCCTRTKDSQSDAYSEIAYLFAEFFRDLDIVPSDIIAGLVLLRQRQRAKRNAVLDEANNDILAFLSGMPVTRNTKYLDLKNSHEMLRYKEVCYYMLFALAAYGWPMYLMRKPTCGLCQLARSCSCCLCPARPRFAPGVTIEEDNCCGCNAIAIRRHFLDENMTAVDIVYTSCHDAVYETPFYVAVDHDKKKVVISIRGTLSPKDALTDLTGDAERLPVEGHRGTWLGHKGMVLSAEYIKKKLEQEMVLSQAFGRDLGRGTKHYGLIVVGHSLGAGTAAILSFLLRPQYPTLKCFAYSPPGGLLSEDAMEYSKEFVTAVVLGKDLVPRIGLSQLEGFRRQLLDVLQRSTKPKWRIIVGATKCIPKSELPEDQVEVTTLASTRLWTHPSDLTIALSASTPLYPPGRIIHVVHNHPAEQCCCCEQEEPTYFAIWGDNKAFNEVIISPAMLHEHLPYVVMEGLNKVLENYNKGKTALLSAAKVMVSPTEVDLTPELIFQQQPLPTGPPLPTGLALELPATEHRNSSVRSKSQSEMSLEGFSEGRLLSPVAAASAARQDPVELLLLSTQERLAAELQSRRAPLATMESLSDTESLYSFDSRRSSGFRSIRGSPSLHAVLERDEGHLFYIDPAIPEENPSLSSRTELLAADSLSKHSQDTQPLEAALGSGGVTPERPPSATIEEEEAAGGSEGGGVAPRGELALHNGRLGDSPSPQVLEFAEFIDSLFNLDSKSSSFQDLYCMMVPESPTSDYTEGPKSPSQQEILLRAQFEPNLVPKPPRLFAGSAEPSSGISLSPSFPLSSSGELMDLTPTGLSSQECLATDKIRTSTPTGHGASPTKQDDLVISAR
Description: Inhibition of mouse DAGLalpha expressed in HEK293T cell membrane using [14C]SAG substrate at 10 nM by scintillation counting based radio-TLC assay. It is filed as cell membranes. The following applies: HEK-293T.

Assay [2] concerns the target T1, Diacylglycerol lipase-alpha (Mus musculus). Description: Inhibition of mouse DAGLalpha expressed in HEK293T cell membrane using [14C]SAG substrate at 100 nM by scintillation counting based radio-TLC assay. The format is cell membranes. Conditions: HEK-293T. The method, boiled down: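 mDAGLα radio-TLC using 8.8 μg membrane protein in 50 mM Tris pH 7.4 with 10 mM CaCl2. Inhibitor tested at 10 nM–10 μM, preincubated 15 min at 37 °C. [14C]SAG 20 μM final for 20 min at 37 °C. CHCl3/MeOH quench, silica TLC, phosphorimaging. Activity = labelled 2-AG+AA over total label. n=1–2.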

The species entered for the next assay is Sus scrofa. Description: Inhibition of porcine pancreatic lipase type 2 at 10 uM by FRET assay.
Assay [3] concerns the target T2, Monoglyceride lipase (Homo sapiens) (UniProt Q99685).
T2 sequence (whole entry): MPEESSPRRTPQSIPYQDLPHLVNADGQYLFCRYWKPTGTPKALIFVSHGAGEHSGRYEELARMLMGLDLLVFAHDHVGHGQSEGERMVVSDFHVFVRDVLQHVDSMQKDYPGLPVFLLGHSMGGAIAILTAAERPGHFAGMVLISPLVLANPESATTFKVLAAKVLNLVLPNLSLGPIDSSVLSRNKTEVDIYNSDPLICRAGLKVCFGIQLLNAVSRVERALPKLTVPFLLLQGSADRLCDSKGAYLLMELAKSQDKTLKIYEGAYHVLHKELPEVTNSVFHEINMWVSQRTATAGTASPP
Description: Inhibition of human N-terminal histidine tagged full length MAGL expressed in Escherichia coli at 10 uM by coumarin ester substrate fluorescence assay.

Assay [4] addresses T1, Diacylglycerol lipase-alpha (Mus musculus). Description: Inhibition of mouse DAGLalpha expressed in HEK293T cell membrane using [14C]SAG substrate at 10000 nM by scintillation counting based radio-TLC assay. The format is cell membranes. The following applies: HEK-293T.
The test system of a further assay is Bacteria. Description: Inhibition of bacterial lipoprotein lipase at 10 uM by FRET assay.
Assay [5] deals with T3, Diacylglycerol lipase-alpha (Homo sapiens) (UniProt Q9Y4D2).
T3 sequence (whole entry): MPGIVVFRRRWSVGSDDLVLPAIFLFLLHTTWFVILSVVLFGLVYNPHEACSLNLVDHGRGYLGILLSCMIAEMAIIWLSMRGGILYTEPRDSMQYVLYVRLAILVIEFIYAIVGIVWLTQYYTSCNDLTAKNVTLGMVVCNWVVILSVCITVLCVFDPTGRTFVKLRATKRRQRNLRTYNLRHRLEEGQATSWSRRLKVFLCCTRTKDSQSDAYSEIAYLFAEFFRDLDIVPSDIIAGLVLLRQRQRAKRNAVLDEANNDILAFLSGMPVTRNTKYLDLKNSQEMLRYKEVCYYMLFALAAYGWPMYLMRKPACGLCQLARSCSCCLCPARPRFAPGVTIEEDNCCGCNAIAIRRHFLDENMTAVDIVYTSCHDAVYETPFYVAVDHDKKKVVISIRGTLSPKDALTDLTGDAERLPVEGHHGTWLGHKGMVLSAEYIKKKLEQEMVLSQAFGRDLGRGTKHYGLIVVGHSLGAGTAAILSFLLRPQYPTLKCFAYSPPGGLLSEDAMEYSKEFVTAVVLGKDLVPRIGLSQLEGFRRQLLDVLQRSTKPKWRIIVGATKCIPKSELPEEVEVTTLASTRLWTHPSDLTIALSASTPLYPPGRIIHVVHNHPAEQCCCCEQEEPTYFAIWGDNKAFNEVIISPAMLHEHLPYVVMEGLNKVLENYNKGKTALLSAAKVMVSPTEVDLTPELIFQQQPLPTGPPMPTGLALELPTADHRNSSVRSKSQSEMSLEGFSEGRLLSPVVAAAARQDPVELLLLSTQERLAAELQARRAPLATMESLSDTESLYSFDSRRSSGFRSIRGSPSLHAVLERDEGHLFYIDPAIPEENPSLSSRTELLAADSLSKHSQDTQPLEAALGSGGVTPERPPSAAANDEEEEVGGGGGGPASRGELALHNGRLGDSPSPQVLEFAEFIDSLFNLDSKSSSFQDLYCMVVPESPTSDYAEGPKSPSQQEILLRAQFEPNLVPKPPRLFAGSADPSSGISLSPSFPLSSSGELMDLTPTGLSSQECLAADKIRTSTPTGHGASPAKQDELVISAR
In words: Inhibition of human DAGLalpha expressed in HEK293T cell membrane using [14C]SAG substrate at 10 uM in presence of 0.05% Triton X-100 by […]. The following applies: HEK-293T. It is filed as cell-based.

Assay [6] addresses T3, Diacylglycerol lipase-alpha (Homo sapiens). In words: Inhibition of human DAGLalpha expressed in HEK293T cell membrane using [14C]SAG substrate at 10 uM in detergent free solution by […]. It is filed as cell-based. The following applies: HEK-293T.
For assay [7], the target named is T1, Diacylglycerol lipase-alpha (Mus musculus). In words: Inhibition of mouse DAGLalpha expressed in HEK293T cell membrane using [14C]SAG substrate at 1000 nM by scintillation counting based radio-TLC assay. It is filed as cell membranes. The following applies: HEK-293T.

For seven compounds, inhibition results are on record in ChEMBL document CHEMBL2169869, “Assay and inhibition of diacylglycerol lipase activity” (Bioorg Med Chem Lett, 2012).

The inhibition is the change of the read-out against control, counted positive when it falls.

The source made the active and inactive calls. The rule behind the calls is not given here.

For `CCCCCCCCCCC[C@@H](C[C@@H]1OC(=O)[C@H]1CCCCCC)OC(=O)[C@H](CC(C)C)NC=O` [ORLISTAT], the inhibition in [1] turned out to be 55%; in [2], 72%; in the assay filed under Sus scrofa it was 98%; in assay [3] it was 47%.
For the compound `CCCCCCCCCCC[C@@H](C[C@@H]1OC(=O)[C@H]1CCCCCC)OC(=O)[C@@H](NC=O)[C@H](C)CC`, the inhibition in assay [4] came to 100%; in the assay with Bacteria, 61%; in assay [5] it was 99%; in assay [1] it was 60%; in [6], 92%; in assay [2], 61%. In addition, the inhibition in the assay filed under Sus scrofa turned out to be 98%; in assay [3] it was 1%; in assay [7], 88%.
As to `CCCCCCCCCCC[C@@H](C[C@@H]1OC(=O)[C@H]1CCCCCC)OC(=O)[C@H](CC)NC=O`, the inhibition in [4] came to 100%; with Bacteria it was 80%; in [5] it was 100%; in assay [1] it was 50%; in [6] it was 93%; in assay [2], 68%. In addition, the inhibition in the assay filed under Sus scrofa was 97%; in [3], 45%; in [7], 96%.
On to `CCCCCCCCCCC[C@@H](C[C@@H]1OC(=O)[C@H]1CCCCCC)OC(=O)[C@@H](NC=O)[C@@H](C)CC`, for which the inhibition amounted to 96% in assay [4]; 84% in the assay with Bacteria; 99% in assay [5]; 69% in assay [1]; 92% in assay [6]; 80% in assay [2]. Further, the inhibition worked out at 99% in the assay filed under Sus scrofa, 16% in [3] and 96% in assay [7].
`CCCCCCCCCCC[C@@H](C[C@@H]1OC(=O)[C@H]1CCCCCC)OC(=O)[C@H](NC=O)[C@H](C)CC`: the inhibition in assay [4] was 85%; in the assay on Bacteria, 86%; in assay [5], 98%; in [1], 33%; in [6], 90%; in assay [2], 29%. The figures for the inhibition (in the assay filed under Sus scrofa; in assay [3]; in assay [7]) were 99%, 39% and 69%, respectively.
For `CCCCCCCCCCC[C@@H](C[C@@H]1OC(=O)[C@H]1CCCCCC)OC(=O)[C@H](NC=O)[C@@H](C)CC`, the inhibition is 90% in assay [4]; 68% in the assay on Bacteria; 98% in assay [5]; 19% in [1]; 90% in assay [6]; 51% in [2]. Moreover, the inhibition in the assay listed under Sus scrofa came out at 95%; in assay [3], 42%; in assay [7] it was 75%.
For the compound `O=C(Oc1ccc([N+](=O)[O-])cc1)N1CCC(C(O)(c2ccc3c(c2)OCO3)c2ccc3c(c2)OCO3)CC1`, the inhibition in assay [4] is 3%; with Bacteria, 36%; in [6], 59%; in the assay filed under Sus scrofa it was 36%; in [3], 100%. Also, the inhibition entry in assay [1] is “inactive”.
